# Test results taken from ChEMBL document CHEMBL1764971, “7-azabicyclo[2.2.1]heptane as a structural motif to block mutagenicity of nitrosamines” (Bioorg Med Chem, 2011).
# Experiments:
# Salmonella typhimurium [1] = assay: Mutagenic activity in Salmonella Typhimurium TA100 assessed as number of revertants after 44 hrs by Ames test in presence of rat liver S9 fraction; assay type: toxicity, organism-based; conditions: salmonella enterica subsp. enterica serovar typhimurium, s9, 44 h
# Method in brief: (§1)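 Pre-incubation Ames method. Compound at 0.03, 0.06, 0.13, 0.25 or 0.5 mg in DMSO, mixed with 0.5 mL rat liver S9 mix (P450s plus NADPH-regenerating system) and 0.1 mL tester-strain culture. Shaken 30 min at 37 °C, then top agar added and poured onto minimal-glucose agar. Revertant colonies counted after 44 h at 37 °C. Duplicate plates, experiments repeated at least twice; mean of duplicates.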
# Salmonella typhimurium [2] = assay: Mutagenic activity in Salmonella Typhimurium TA98 assessed as number of revertants after 44 hrs by Ames test; assay type: toxicity, organism-based; conditions: salmonella enterica subsp. enterica serovar typhimurium
# Method in brief: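 Pre-incubation Ames method without metabolic activation. Compound at 0.03, 0.06, 0.13, 0.25 or 0.5 mg in DMSO, mixed with 0.5 mL 0.1 M sodium phosphate buffer (pH 7.4) and 0.1 mL tester-strain culture. Shaken 30 min at 37 °C, then plated in top agar on minimal-glucose agar. Colonies counted after 44 h at 37 °C. Duplicate plates, at least two experiments; mean of duplicates.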
# Salmonella typhimurium [3] = assay: Mutagenic activity in Salmonella Typhimurium TA98 assessed as number of revertants after 44 hrs by Ames test in presence of rat liver S9 fraction; assay type: toxicity, organism-based; conditions: salmonella enterica subsp. enterica serovar typhimurium, s9, 44 h; method in brief: as §1
# Salmonella typhimurium [4] = assay: Cytotoxicity against Salmonella Typhimurium TA98; assay type: organism-based; conditions: salmonella enterica subsp. enterica serovar typhimurium
# Salmonella typhimurium [5] = assay: Cytotoxicity against Salmonella Typhimurium TA98 in presence of rat liver S9 fraction; assay type: organism-based; conditions: salmonella enterica subsp. enterica serovar typhimurium
Compound,Activity (Salmonella typhimurium [1]),Activity (Salmonella typhimurium [2]),Activity (Salmonella typhimurium [3]),Activity (Salmonella typhimurium [4]),Activity (Salmonella typhimurium [5])
CCOC(=O)CCN1C(=O)C2C(C1=O)C1c3ccccc3C2N1N=O (stereo unspecified),Non-toxic,Non-toxic,Non-toxic,,
COC(=O)C1C(C(=O)OC)C2c3ccccc3C1N2N=O (stereo unspecified),Non-toxic,Non-toxic,Non-toxic,,
O=NN1C2c3ccccc3C1C1C(=O)N(c3ccccc3)C(=O)C12 (stereo unspecified),Non-toxic,Non-toxic,Non-toxic,Toxic,Non-toxic
O=NN1C2c3ccccc3C1C(C(F)(F)F)C2C(F)(F)F (stereo unspecified),Non-toxic,Non-toxic,Non-toxic,,
COC(=O)C1CC2c3ccccc3C1N2N=O (stereo unspecified),Non-toxic,Non-toxic,Non-toxic,,
O=NN1C2CCC1c1ccccc12,Non-toxic,Non-toxic,Non-toxic,,
COc1cc2c(cc1OC)C1CCC2N1N=O,Toxic,Toxic,Toxic,,
O=NN1C2CCC1c1cc([N+](=O)[O-])ccc12 (stereo unspecified),Non-toxic,Non-toxic,Non-toxic,,
O=NN1C2C=CC1c1cc([N+](=O)[O-])ccc12 (stereo unspecified),Toxic,Toxic,Toxic,,
O=NN1C2CC(O)C1c1ccc([N+](=O)[O-])cc12 (stereo unspecified),Toxic,Toxic,Toxic,,
O=NN1C2CC(O)C1c1ccccc12 (stereo unspecified),Non-toxic,Non-toxic,Non-toxic,,
O=NN1C2CCC1CC2,Non-toxic,Non-toxic,Non-toxic,,
COC(=O)C1C(C(=O)OC)C2CCC1N2N=O (stereo unspecified),Non-toxic,Non-toxic,Non-toxic,,
COCC12CCC(C(C(=O)OC)C1)N2N=O (stereo unspecified),Non-toxic,Non-toxic,Non-toxic,,
COC(=O)C1CC2(COCc3ccccc3)CCC1N2N=O (stereo unspecified),Non-toxic,Non-toxic,Non-toxic,,
O=NN1Cc2ccccc2C1,Toxic,Non-toxic,Toxic,,
CN1C(=O)[C@@H]2C3c4ccccc4C([C@@H]2C1=O)N3N=O,Non-toxic,Non-toxic,Non-toxic,,
O=NN1CCCC1,Toxic,Non-toxic,Toxic,,
